STAT1 activator – STAT1 signaling activators, primary screen, cell-based, HTS, luciferase reporter | NIH 3T3 STAT1-luciferase reporter, IFN-gamma, luminescence; 100% = IFN-gamma alone, no compound | activation (% of control), % at 5.5 µM | actives 2.6% (n = 200,000);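 active = activation above the screen-wide mean activation plus 3 SD, cut at about 130% in these data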
NF-kB neuron act – activators of NF-kB expression in neurons, primary screen, cell-based, HTS; human neuronal cells, NF-kB reporter expression; active compounds read high; actives 1.6% (n = 190,000); fold change at 12.5 µM; in the data active = fold change above about 3.3
FLuc stim CS – FLuc activators, initial screening, artefact control for FLuc-dependent activation tests, biochemical, ATPlite luminescence; activation factor at 10 µM; ATPlite luciferase biochemical, 10 min; 0 = ATP-free wells, 1 = DMSO control; Luciferin 4-monooxygenase (Photinus pyralis), P08659; AID 1027, 2008; 200,000 tested, under 10 active;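 active = luciferase activation factor, scaled between plate controls, of at least 2 with compound at 10 µM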
Target sequence (P08659 whole entry, looked up): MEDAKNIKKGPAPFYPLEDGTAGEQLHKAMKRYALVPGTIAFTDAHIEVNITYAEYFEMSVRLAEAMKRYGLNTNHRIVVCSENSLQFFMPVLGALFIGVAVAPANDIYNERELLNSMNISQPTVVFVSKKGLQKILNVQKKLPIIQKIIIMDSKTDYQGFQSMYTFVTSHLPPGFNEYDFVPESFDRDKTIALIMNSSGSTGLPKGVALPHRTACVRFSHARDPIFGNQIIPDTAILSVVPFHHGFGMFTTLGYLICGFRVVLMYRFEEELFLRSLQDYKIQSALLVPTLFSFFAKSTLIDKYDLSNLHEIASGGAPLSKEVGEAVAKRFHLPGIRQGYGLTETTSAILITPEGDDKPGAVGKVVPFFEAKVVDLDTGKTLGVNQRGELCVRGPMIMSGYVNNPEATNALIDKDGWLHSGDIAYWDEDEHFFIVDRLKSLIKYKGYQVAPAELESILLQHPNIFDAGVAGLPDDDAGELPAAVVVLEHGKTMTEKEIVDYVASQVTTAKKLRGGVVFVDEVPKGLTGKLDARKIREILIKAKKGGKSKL
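System: luciferase plus luciferin reagent, cell-free; medium: PBS as buffer for the ATP substrate; dosing: test compounds dosed from 2 mM stocks in 100% DMSO; timing: 10 min post-reagent at room temperature; measured by: luminescence measurement of luciferase light output; evaluation: luciferase activation, seen as luminescence increase over controls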
APP 5'UTR act – activators of APP 5'UTR luciferase reporter, primary screen, SH-SY5Y cells. SH-SY5Y APP 5'UTR luciferase reporter, luminescence; zero percent = DMSO vehicle wells. activation, % at 2 µM. actives 1% (n = 190,000). AID 1276, 2008;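 active = activation above a set limit, based on mean plus 3 SD of controls, cut at about 140% in these data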
FLuc inh counter – firefly luciferase enzyme inhibitors, primary screen, artefact control for luciferase-based inhibitor screens, biochemical, luminescence, ATPLite; 10 min; inhibition, % at 10 µM; actives 1.5% (n = 200,000); AID 1006, 2008;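 active = inhibition above about 50% when tested at 10 µM, limit read from the data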
Of the large screens only hits and unclear results are named; the others gave an inactive call. A selection: hits, their analogues and other compounds. The true share with any hit is near 4.1%.

COc1ccc(NC(=O)c2ccccc2)c([N+](=O)[O-])c1	STAT1 activator 132
CCOC(=O)c1cc2cc3ccccc3cc2[nH]1	STAT1 activator 135.6, NF-kB neuron act 3.44
CCOC(=O)C(C)N1C(=O)S/C(=C/c2cc(C)n(-c3ccncc3)c2C)C1=O (stereo not drawn)	none
Cc1ccccc1Nc1nn2c(=O)c3ccccc3nc2s1	STAT1 activator 138
Cc1cc(N/N=C/c2ccncc2)nc2ccccc12	STAT1 activator 147.2
O=C(Nc1ccccn1)c1ccc2c(c1)OCO2	none
Cc1ccccc1C(=O)Nn1cnc2ccccc2c1=O	none
O=S1(=O)N=C(Nc2ccc(N3CCOCC3)c(Cl)c2)c2ccccc21	STAT1 activator 146
CCOC(=O)c1sc(/N=C/c2c(O)ccc3ccccc23)cc1C	none
O=C(Nc1ccc(O)cc1)c1cc2ccccc2c(=O)s1	none
CCCCNC(=O)c1onc(CSc2ccc(C)c(C)c2)c1C(=O)O	none
Cn1cccc1CNC(=O)Nc1ccc(Cl)c(Cl)c1	STAT1 activator 135 (no result: APP 5'UTR act)
Cc1ccccc1NC(=O)c1onc2c1CCCC2	STAT1 activator 142, NF-kB neuron act 3.6, FLuc inh counter 63
CC(=O)c1ccc(N2Cc3ccccc3C2=NC(=O)c2cccs2)cc1	STAT1 activator 135
CCCC(=O)Nc1ccc(NC(=O)c2ccccn2)cn1	STAT1 activator 141
CC1CCCCN1C(=S)Nc1ccc(OC(F)F)cc1 (stereo not drawn)	none
CN(C)c1ccc(/C=N/n2ncc3ccccc32)cc1	STAT1 activator 150, APP 5'UTR act 355, FLuc inh counter 60
CN(C)c1ccc(N=Nc2ccccc2C(=O)OCC(=O)Nc2ccccc2C(F)(F)F)cc1	none
O=C(NC(=S)Nc1ccc2ncccc2c1)c1ccccc1	STAT1 activator 131
CN(CCC#N)c1ccc(/C=C(\C#N)c2ccccn2)cc1	STAT1 activator 141, APP 5'UTR act 180, FLuc inh counter 88
Cc1ccc(C(=O)/C=C/c2c[nH]c3ccccc23)cc1	NF-kB neuron act 3.5
CCOc1ccc(NC(=O)c2cnccn2)cc1	APP 5'UTR act 150, FLuc inh counter 72
COc1ccc(-c2cc(N3C(=O)Nc4ccccc4N3O)n[nH]2)cc1	none
COCCCNC(=O)/C=C/c1cccc(Cl)c1	none
CCOC(=O)c1c(C)oc2c1c(CN1CCN(C(=O)OCC)CC1)c(O)c1ccccc12	NF-kB neuron act 4.3, APP 5'UTR act 157
COc1ccc(N/C=C\C(=O)c2ccc3c(c2)OCO3)cc1	NF-kB neuron act 8.4, FLuc inh counter 89
O=C1C(Cl)=C(Nc2ccccc2O)C(=O)N1c1ccccc1	NF-kB neuron act 4.3
O=[N+]([O-])c1cc(C(F)(F)F)cc([N+](=O)[O-])c1N1CCN(S(=O)(=O)c2ccccc2)CC1	none
Fc1cccc2sc(Nc3nc4c(F)cccc4s3)nc12	none
O=C(CSc1nnnn1-c1ccccc1)Nc1ncc2c(n1)CC(c1ccco1)CC2=O (stereo not drawn)	none
CN1c2ccccc2Oc2c(c(=O)n(C)c(=O)n2C)C1c1cccc([N+](=O)[O-])c1 (stereo not drawn)	none
Cc1ccccc1Nc1nc2ccccc2s1	STAT1 activator 143, NF-kB neuron act 5.6
Oc1oc(-c2ccccc2)nc1/C=N/c1ccccn1	STAT1 activator 129
CN(C)c1ccc(/C=N/NC(=O)c2sccc2-n2cccc2)cc1	STAT1 activator 129.6
O=C(N1CCCCC1)N1CCN(c2ccc(Cl)cc2)CC1	none
C/C(N)=C(/C#N)C(=O)CSc1nnc(-c2ccccc2Br)o1	STAT1 activator 138, NF-kB neuron act 5.5, APP 5'UTR act 198
CN=Cc1nc(-c2ccccc2)oc1O	none
Cc1cccc(NC(=O)c2onc3c2CCCC3)c1C	STAT1 activator 140
CCOC(=O)NC(=O)CSc1nc(C)cc(C(F)(F)F)c1C#N	none
CCOC(=O)c1ccc(Nc2ncccc2[N+](=O)[O-])cc1	STAT1 activator 134.8, NF-kB neuron act 7.84, APP 5'UTR act 151.1
